# From the M2OR odorant receptor database
# Target: T1, OR2M3 (Homo sapiens) (UniProt Q8NG83)
# T1 sequence (whole entry): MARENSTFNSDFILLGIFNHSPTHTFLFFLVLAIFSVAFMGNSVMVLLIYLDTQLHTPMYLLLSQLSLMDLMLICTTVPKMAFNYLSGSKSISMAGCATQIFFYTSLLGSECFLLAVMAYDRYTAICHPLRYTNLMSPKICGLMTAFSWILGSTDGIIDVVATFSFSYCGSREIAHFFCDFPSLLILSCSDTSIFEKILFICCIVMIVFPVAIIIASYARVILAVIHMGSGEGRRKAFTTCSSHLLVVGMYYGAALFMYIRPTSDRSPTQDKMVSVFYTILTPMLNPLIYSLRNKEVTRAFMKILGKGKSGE
# Details: stereoisomer not certain
# In short: (§1)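 Each entry records the cell line, G-protein, co-transfected protein and tags used. Methods varied with the source, often transient luciferase assays in mammalian cell lines. A receptor–molecule pair is called responsive (active) if the original authors judged its signal statistically different from baseline and non-responsive (inactive) otherwise.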
row,Compound,odorant receptor agonist call
1,O=C(O)Cc1ccccc1,inactive
2,Cc1ccc(O)c(C)c1,inactive
3,Cc1ccccc1O,inactive
4,C=CCc1ccc(OC)cc1,inactive
5,CCOC(=O)Cc1ccccc1,inactive
6,CSSC,inactive
7,C=CCOC(=O)Cc1ccccc1,inactive
8,COc1ccc(C=O)cc1,inactive
9,C=CCSSCC=C,inactive
10,SCc1ccco1,inactive
11,Cc1c([N+](=O)[O-])c(C)c([N+](=O)[O-])c(C(C)(C)C)c1[N+](=O)[O-],inactive

# Target: T2, OR2M4 (Homo sapiens) (UniProt Q96R27)
# T2 sequence (whole entry): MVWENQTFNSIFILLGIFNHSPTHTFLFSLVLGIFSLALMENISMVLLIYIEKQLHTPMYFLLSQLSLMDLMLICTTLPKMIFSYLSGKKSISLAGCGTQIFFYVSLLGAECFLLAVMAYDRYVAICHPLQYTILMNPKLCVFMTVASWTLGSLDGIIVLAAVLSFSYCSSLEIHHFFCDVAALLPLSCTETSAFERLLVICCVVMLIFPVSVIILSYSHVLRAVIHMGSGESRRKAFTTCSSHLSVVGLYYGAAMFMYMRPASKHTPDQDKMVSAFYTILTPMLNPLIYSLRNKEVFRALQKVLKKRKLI
# Details: stereoisomer not certain
# In short: as §1
row,Compound,odorant receptor agonist call
1,C=CCOC(=O)Cc1ccccc1,inactive
2,O=CC=Cc1ccccc1,active
3,O=Cc1ccccc1,inactive

# Target: T3, OR2M7 (Homo sapiens) (UniProt Q8NG81)
# T3 sequence (whole entry): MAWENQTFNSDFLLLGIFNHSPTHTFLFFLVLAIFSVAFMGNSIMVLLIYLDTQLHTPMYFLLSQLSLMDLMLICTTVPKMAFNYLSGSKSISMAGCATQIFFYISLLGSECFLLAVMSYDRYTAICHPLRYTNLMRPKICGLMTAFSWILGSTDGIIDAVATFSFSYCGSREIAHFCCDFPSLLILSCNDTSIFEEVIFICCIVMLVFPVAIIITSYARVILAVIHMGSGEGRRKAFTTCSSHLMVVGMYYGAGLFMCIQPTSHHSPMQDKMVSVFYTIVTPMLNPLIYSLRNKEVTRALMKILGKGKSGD
# Details: stereoisomer not certain
# In short: as §1
row,Compound,odorant receptor agonist call
1,O=c1cc(O)c2ccccc2o1,inactive
2,C=CCc1ccccc1,inactive
3,C=CCOC(=O)Cc1ccccc1,inactive
4,CCC1CCC(=O)O1 (centres undefined),inactive
5,Cc1c([N+](=O)[O-])c(C)c([N+](=O)[O-])c(C(C)(C)C)c1[N+](=O)[O-],inactive

# Target: T4, OR2T10 (Homo sapiens) (UniProt Q8NGZ9)
# T4 sequence (whole entry): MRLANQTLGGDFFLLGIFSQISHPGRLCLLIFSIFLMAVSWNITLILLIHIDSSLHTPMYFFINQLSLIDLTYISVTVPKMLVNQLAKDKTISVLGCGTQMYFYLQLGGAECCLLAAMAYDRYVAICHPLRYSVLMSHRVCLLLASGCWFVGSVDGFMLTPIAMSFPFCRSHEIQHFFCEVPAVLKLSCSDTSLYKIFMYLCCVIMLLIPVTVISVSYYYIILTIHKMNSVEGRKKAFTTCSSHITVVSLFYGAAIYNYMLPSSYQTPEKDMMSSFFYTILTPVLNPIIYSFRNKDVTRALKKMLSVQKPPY
# Details: stereoisomer not certain
# In short: as §1
row,Compound,odorant receptor agonist call
1,C=CCc1ccc(OC)cc1,inactive
2,C=CCOC(=O)Cc1ccccc1,inactive
3,O=CC=Cc1ccccc1,active
4,O=Cc1ccccc1,inactive
5,Cc1c([N+](=O)[O-])c(C)c([N+](=O)[O-])c(C(C)(C)C)c1[N+](=O)[O-],inactive
